Among the data in ChEMBL document CHEMBL1132528, “A novel molecular design of thrombin receptor antagonist” (Bioorg Med Chem Lett, 1999) are EC50 and Activity values, retold here.

Activity calls are given as the source filed them. The calls are words filed in the database; no cut-off is given here. Peptide text beside a SMILES is read from it.

Test [1] is filed under the species Homo sapiens. The test can be described thus: Platelet aggregation activity of the compound. The class given is functional, organism-based. Summed up:
(§1)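 Human platelet-rich plasma from healthy donors who had taken no medication for the previous two weeks. Synthetic peptides were added directly and scored for their ability to induce platelet aggregation.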

Test [2] addresses T1, Proteinase-activated receptor 1 (Homo sapiens) (UniProt P25116).
T1 sequence (whole entry): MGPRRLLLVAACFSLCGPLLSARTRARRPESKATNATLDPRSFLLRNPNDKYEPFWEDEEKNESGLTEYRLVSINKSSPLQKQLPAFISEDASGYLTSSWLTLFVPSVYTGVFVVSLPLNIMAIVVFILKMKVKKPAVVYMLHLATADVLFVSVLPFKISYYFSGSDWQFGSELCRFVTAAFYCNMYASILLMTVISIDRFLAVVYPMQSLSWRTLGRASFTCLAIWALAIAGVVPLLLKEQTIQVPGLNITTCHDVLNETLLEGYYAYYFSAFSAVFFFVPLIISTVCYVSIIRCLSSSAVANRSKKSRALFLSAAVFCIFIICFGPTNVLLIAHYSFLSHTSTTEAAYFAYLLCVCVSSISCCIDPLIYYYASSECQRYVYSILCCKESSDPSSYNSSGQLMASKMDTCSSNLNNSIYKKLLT
As to the kind of experiment: Thrombin receptor antagonistic activity was evaluated by the inhibition of platelet aggregation induced by the agonist SFLLRNP; IA means inactive. The class given is functional. In short, it runs like this: (§2)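 Human platelet-rich plasma from drug-free healthy donors. Test peptide (e.g. 100 μM) was incubated in the plasma for 3 min, then SFLLRNP agonist was added to induce aggregation. Inhibition of aggregation was measured; IC50 came from dose-dependent inhibition.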

The species entered for test [3] is Homo sapiens. As to the kind of experiment: Platelet aggregation activity of the compound; IA means inactive. The class given is functional, organism-based. In short, it runs like this: as §1
For test [4], the target named is T1, Proteinase-activated receptor 1 (Homo sapiens). The test can be described thus: Thrombin receptor antagonistic activity was evaluated by the inhibition of platelet aggregation induced by the agonist SFLLRNP. Type of test: functional. The arrangement: scale not given: the % may be the effect or the level left. In short, it runs like this: as §2

As a reminder, the EC50 is the concentration needed to bring the measured effect to its halfway point.

Take `CC(C)C[C@H](NC(=O)[C@H](CC(C)C)NC(=O)[C@H](Cc1ccccc1)NC(=O)[C@@H](N)CO)C(=O)N[C@@H](CCCN=C(N)N)C(=O)N[C@@H](CC(N)=O)C(=O)N1CCC[C@H]1C(=O)O` (H-SFLLRNP-OH): in the test filed under Homo sapiens [1], the response was half-maximal at 4.27 µM (EC50). Also, in test [2], the result was inactive.
Turning to `CC(C)C[C@H](NC(=O)[C@H](CC(C)C)NC(=O)[C@H](CC(=O)O)NC(=O)[C@@H](N)CO)C(=O)N[C@@H](CCCN=C(N)N)C(=O)N[C@@H](CC(N)=O)C(=O)N1CCC[C@H]1C(=O)O` (H-SDLLRNP-OH), the EC50 entry in the test listed under Homo sapiens [3] is “Not Active”. Further, the result in test [2] was inactive.
As for `CC(C)C[C@H](NC(=O)[C@H](CC(=O)O)NC(=O)[C@H](Cc1ccccc1)NC(=O)[C@@H](N)CO)C(=O)N[C@@H](CCCN=C(N)N)C(=O)N[C@@H](CC(N)=O)C(=O)N1CCC[C@H]1C(=O)O` (H-SFDLRNP-OH), in the test filed under Homo sapiens [3], the EC50 result is “Not Active”. Also, the Activity in test [4] came out at 19%.
In the case of `CC(C)C[C@H](NC(=O)[C@H](CC(C)C)NC(=O)[C@H](Cc1ccccc1)NC(=O)[C@@H](N)CC(=O)O)C(=O)N[C@@H](CCCN=C(N)N)C(=O)N[C@@H](CC(N)=O)C(=O)N1CCC[C@H]1C(=O)O` (H-DFLLRNP-OH), in the test listed under Homo sapiens [3], the EC50 result was “Not Active”. In addition, the result in test [2] was inactive.
For `CC(C)C[C@H](NC(=O)[C@H](CC(C)C)NC(=O)[C@H](Cc1ccccc1)NC(=O)[C@@H](N)CO)C(=O)N[C@@H](CCCN=C(N)N)C(=O)N[C@@H](CC(N)=O)C(=O)N[C@@H](CC(=O)O)C(=O)O` (H-SFLLRND-OH), in the test listed under Homo sapiens [1], a half-maximal effect (EC50) was put at 4.27 µM. The outcome in test [2] was inactive.
As for `CC(C)C[C@H](NC(=O)[C@H](Cc1ccccc1)NC(=O)[C@@H](N)CO)C(=O)N[C@@H](CC(=O)O)C(=O)N[C@@H](CCCN=C(N)N)C(=O)N[C@@H](CC(N)=O)C(=O)N1CCC[C@H]1C(=O)O` (H-SFLDRNP-OH), in the test listed under Homo sapiens [3], the EC50 result is on record as “Not Active”. Moreover, the outcome in test [2] was inactive.
In the test filed under Homo sapiens [1], `CC(C)C[C@H](NC(=O)[C@H](CC(C)C)NC(=O)[C@H](Cc1ccccc1)NC(=O)[C@@H](N)CO)C(=O)N[C@@H](CCCN=C(N)N)C(=O)N[C@@H](CC(=O)O)C(=O)N1CCC[C@H]1C(=O)O` (H-SFLLRDP-OH) returned an EC50 of 4.36 µM. Further, in test [2], the result was inactive.
For the compound `CC(C)C[C@H](NC(=O)[C@H](CC(C)C)NC(=O)[C@H](Cc1ccccc1)NC(=O)[C@@H](N)CO)C(=O)N[C@@H](CC(=O)O)C(=O)N[C@@H](CC(N)=O)C(=O)N1CCC[C@H]1C(=O)O` (H-SFLLDNP-OH), the EC50 result in the test listed under Homo sapiens [3] is reported as “Not Active”. The outcome in test [2] was inactive.
